Experimental data reported in ChEMBL document CHEMBL4610005, “Discovery of a new class of PROTAC BRD4 degraders based on a dihydroquinazolinone derivative and lenalidomide/pomalidomide” (Bioorg Med Chem, 2020).
Active and inactive are the calls of the source. The calls are words filed in the database; no cut-off is given here.

How the values were obtained:
[1] = tested on: THP-1; experiment: Antiproliferative activity against human THP1 cells assessed as reduction in cell viability incubated for 72 hrs by cell titer glo assay; assay type: functional, cell-based; details: THP-1, 72 h
Procedure, shortened: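 THP-1 cells were seeded and held 24 h at 37 °C, 5% CO2, then given serially diluted compound in medium for 72 h. Proliferation was read by CellTiter-Glo luminescence. IC50 was fitted from the dose-response and reported as mean ± SD of three independent assays.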

[2] = tested on: THP-1; experiment: Antiproliferative activity against human THP1 cells assessed as reduction in cell viability at 2.5 uM incubated for 72 hrs by cell titer glo assay; assay type: functional, cell-based
Procedure, shortened: (§1)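 Cells seeded and held 24 h at 37 °C, 5% CO2, then exposed to compound at a single 2.5 μM for 72 h under the same conditions. Viability was read by CellTiter-Glo luminescence after 10 min shaking and 2 min signal stabilisation at room temperature. Percent inhibition is the mean of three independent experiments.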

[3] = molecular target: T1, Bromodomain-containing protein 4 (Homo sapiens, UniProt O60885); details: at 500 nM
[4] = molecular target: T1, Bromodomain-containing protein 4
[5] = tested on: Raji; experiment: Antiproliferative activity against human Raji cells assessed as reduction in cell viability at 2.5 uM incubated for 72 hrs by cell titer glo assay; assay type: functional, cell-based; procedure, shortened: as §1
[6] = tested on: HL-60; experiment: Antiproliferative activity against human HL60 cells assessed as reduction in cell viability at 2.5 uM incubated for 72 hrs by cell titer glo assay; assay type: functional, cell-based; procedure, shortened: as §1
[7] = molecular target: T2, Protein cereblon/Bromodomain-containing protein 4 (Homo sapiens) (UniProt O60885+Q96SW2); experiment: Protac activity at CRBN/BRD4 in human THP1 cells assessed as decrease in c-Myc suppression at 1 uM incubated for 3 hrs by Western blot analysis; assay type: cell-based; details: THP-1
T2 sequence (Q96SW2 whole entry, looked up, other chains not shown): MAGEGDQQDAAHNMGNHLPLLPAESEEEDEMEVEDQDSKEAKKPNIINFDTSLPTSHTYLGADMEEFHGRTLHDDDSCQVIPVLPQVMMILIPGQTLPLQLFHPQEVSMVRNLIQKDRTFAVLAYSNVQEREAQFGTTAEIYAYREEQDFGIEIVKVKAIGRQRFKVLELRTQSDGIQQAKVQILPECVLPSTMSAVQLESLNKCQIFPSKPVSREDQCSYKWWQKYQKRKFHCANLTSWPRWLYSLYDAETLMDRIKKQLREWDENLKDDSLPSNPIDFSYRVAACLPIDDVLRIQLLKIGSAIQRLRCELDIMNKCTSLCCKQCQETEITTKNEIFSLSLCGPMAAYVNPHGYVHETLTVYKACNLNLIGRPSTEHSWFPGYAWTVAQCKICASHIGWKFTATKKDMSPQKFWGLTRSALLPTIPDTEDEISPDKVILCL
Procedure, shortened: (§2)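 THP-1 cells were plated at 2×10^6 cells/well and treated for 3 h. Lysis was in RIPA buffer with protease inhibitors. 30 μg of lysate per lane was run on SDS-PAGE and blotted to PVDF. Membranes were probed with antibodies to BRD4 and c-Myc, with GAPDH as loading control.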

[8] = molecular target: T2, Protein cereblon/Bromodomain-containing protein 4 (Homo sapiens); experiment: Protac activity at CRBN/BRD4 in human THP1 cells assessed as increase in BRD4 degradation at 3 uM incubated for 3 hrs by Western blot analysis; assay type: cell-based; details: THP-1; procedure, shortened: as §2
[9] = molecular target: T1, Bromodomain-containing protein 4; remark: listed apart in the source

SMILES	IC50 [1] [nM]	inhibition [2]	inhibition [3] [%]	IC50 [4] [nM]	inhibition [5]	inhibition [6]	Activity [7]	Activity [8]	IC50 [9] [nM]
Cc1noc(C)c1-c1ccc2c(c1)C(c1ccccc1)N(Cc1cn(CCOCC(=O)Nc3cccc4c3CN(C3CCC(=O)NC3=O)C4=O)nn1)C(=O)N2C (stereo unspecified)	1830	Active	99	14.2	Active	Active	–	–	–
Cc1noc(C)c1-c1ccc2c(c1)C(c1ccccc1)N(CC(=O)NCCC(=O)Nc1cccc3c1CN(C1CCC(=O)NC1=O)C3=O)C(=O)N2C (stereo unspecified)	–	–	94	132	–	–	–	–	–
Cc1noc(C)c1-c1ccc2c(c1)C(c1ccccc1)N(CC(=O)NCCCCC(=O)Nc1cccc3c1CN(C1CCC(=O)NC1=O)C3=O)C(=O)N2C (stereo unspecified)	–	–	91	134	–	–	–	–	–
Cc1noc(C)c1-c1ccc2c(c1)C(c1ccccc1)N(Cc1cn(CCOCC(=O)Nc3cccc4c3C(=O)N(C3CCC(=O)NC3=O)C4=O)nn1)C(=O)N2C (stereo unspecified)	810	Active	99	41.8	Active	Active	Active	–	–
Cc1noc(C)c1-c1ccc2c(c1)C(c1ccccc1)N(CC(=O)NCCCC(=O)Nc1cccc3c1CN(C1CCC(=O)NC1=O)C3=O)C(=O)N2C (stereo unspecified)	–	–	89	138	–	–	–	–	–
Cc1noc(C)c1-c1ccc2c(c1)C(c1ccccc1)N(CCCCCCC(=O)Nc1cccc3c1CN(C1CCC(=O)NC1=O)C3=O)C(=O)N2C (stereo unspecified)	–	–	96	118	–	–	–	–	–
Cc1noc(C)c1-c1ccc2c(c1)C(c1ccccc1)N(CC(=O)NCCCCCCCC(=O)Nc1cccc3c1CN(C1CCC(=O)NC1=O)C3=O)C(=O)N2C (stereo unspecified)	–	–	96	68.3	–	–	–	–	–
Cc1noc(C)c1-c1ccc2c(c1)C(c1ccccc1)N(Cc1cn(CCOCCOCC(=O)Nc3cccc4c3C(=O)N(C3CCC(=O)NC3=O)C4=O)nn1)C(=O)N2C (stereo unspecified)	1660	Active	93	67.7	Active	Active	–	–	–
Cc1noc(C)c1-c1ccc2c(c1)C(c1ccccc1)NC(=O)N2C (stereo unspecified)	3260	Active	100	46.4	Active	Active	–	inactive	–
Cc1noc(C)c1-c1ccc2c(c1)C(c1ccccc1)N(Cc1cn(CCOCCOCCOCC(=O)Nc3cccc4c3C(=O)N(C3CCC(=O)NC3=O)C4=O)nn1)C(=O)N2C (stereo unspecified)	1750	Active	86	68.5	Active	Active	–	–	–
Cc1noc(C)c1-c1ccc2c(c1)C(c1ccccc1)N(C)C(=O)N2 (stereo unspecified)	–	–	–	–	–	–	–	–	44
Cc1noc(C)c1-c1ccc2c(c1)C(c1ccccc1)N(Cc1cn(CCOCCOCCOCC(=O)Nc3cccc4c3CN(C3CCC(=O)NC3=O)C4=O)nn1)C(=O)N2C (stereo unspecified)	–	Active	100	22.1	Active	Active	–	–	–
Cc1noc(C)c1-c1ccc2c(c1)C(c1ccccc1)N(CCCCCC(=O)Nc1cccc3c1CN(C1CCC(=O)NC1=O)C3=O)C(=O)N2C (stereo unspecified)	–	–	93	135	–	–	–	–	–
Cc1noc(C)c1-c1ccc2c(c1)C(c1ccccc1)N(Cc1cn(CCOCCOCCOCCOCC(=O)Nc3cccc4c3CN(C3CCC(=O)NC3=O)C4=O)nn1)C(=O)N2C (stereo unspecified)	–	Active	100	22.6	Active	Active	–	–	–
Cc1noc(C)c1-c1ccc2c(c1)C(c1ccccc1)N(CC(=O)NCCCCCCC(=O)Nc1cccc3c1CN(C1CCC(=O)NC1=O)C3=O)C(=O)N2C (stereo unspecified)	–	–	100	80.6	–	–	–	–	–
Cc1noc(C)c1-c1ccc2c(c1)C(c1ccccc1)N(Cc1cn(CCOCCOCC(=O)Nc3cccc4c3CN(C3CCC(=O)NC3=O)C4=O)nn1)C(=O)N2C (stereo unspecified)	–	Active	100	15.4	Active	Active	–	–	–
Cc1noc(C)c1-c1ccc2c(c1)C(c1ccccc1)N(Cc1cn(CCOCCOCCOCCOCC(=O)Nc3cccc4c3C(=O)N(C3CCC(=O)NC3=O)C4=O)nn1)C(=O)N2C (stereo unspecified)	–	–	60	173	–	–	–	–	–
Cc1noc(C)c1-c1ccc2c(c1)C(c1ccccc1)N(CC(=O)NCCCCCC(=O)Nc1cccc3c1CN(C1CCC(=O)NC1=O)C3=O)C(=O)N2C (stereo unspecified)	–	–	98	99.1	–	–	–	–	–
Cc1sc2c(c1C)C(c1ccc(Cl)cc1)=N[C@@H](CC(=O)OC(C)(C)C)c1nnc(C)n1-2	–	Active	–	–	Active	Active	–	–	–
Cc1noc(C)c1-c1ccc2c(c1)C(c1ccccc1)N(CCCCC(=O)Nc1cccc3c1CN(C1CCC(=O)NC1=O)C3=O)C(=O)N2C (stereo unspecified)	–	–	90	144	–	–	–	–	–
